Experimental data as given in the array DNA melting data of Ke et al. (doi:10.1101/2024.01.08.574731).

Tests used:
[1] = melting temperature; fluorescence melt of hairpins on a sequencing array, two-state fit, raised by 9.35 °C to match UV melts; settings: sodium 0.088 M
Outline: (§1)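 In 50 mM Na-HEPES pH 8.0 containing 25 mM NaCl, hairpins from the library on a sequenced MiSeq flow cell were imaged for Cy3 fluorescence at 2.5 °C steps up to 60 °C, with Cy3 and quencher oligos annealed. After normalisation to pre-quench Cy3 and to control constructs, two-state fits with bootstrapping gave melting temperature and folding enthalpy. Four replicates were combined by inverse-variance weighting, and fitted temperatures were shifted up by 9.35 °C to match UV melts.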

[2] = folding enthalpy; higher = less favourable; fluorescence melt of hairpins on a sequencing array, two-state fit; settings: sodium 0.088 M
Outline: as §1

| Sequence | Tm [1] [°C] | folding enthalpy [2] [kcal/mol] |
| --- | --- | --- |
| GCACGGCGAAAGCTGCGC ((.(.((....)).).)) | 61 | -20.8 |
| GCCACCTCGAAAGAGGGC (((..(((....)))))) | 44.5 | -9.58 |
| GGTTCTCGAAAGAGTACC (((.(((....))).))) | 46.7 | -26.1 |
| GCCTCGCGAAAGCCACGC ((.(.((....)).).)) | 20.5 | -6.05 |
| GCATGCGAAAGCAATTGC ((((((....)))..))) | 44.1 | -19.5 |
| GGTACCGAAAGGTGAACC ((((((....)))..))) | 37.1 | -15.5 |
| GTCAGGGGAAACTCTGAC (((((.(....).))))) | 48.9 | -33.4 |
| GATCGCCGAAAGGCCATC (((.(((....))).))) | 38.6 | -14.5 |
| GGTATCGAAAGATACACC ((((((....)))..))) | 42.9 | -11.8 |
| GAGCACGAAAGTGTCCTC ((((((....)))..))) | 35.2 | -12.9 |
| CGGTGCGGAAACGCCCCG (((.(((....))).))) | 53.9 | -28.6 |
| GAGAGCGAAAGCTCCCTC ((((((....)))..))) | 44 | -10.3 |
| GTACTCGAAAGAGTTAC ((((((....))).))) | 38.9 | -14.8 |
| CGCAACGGAAACGTGGCG (((.(((....))).))) | 57.7 | -46.5 |
| GCTGTCTCGAAAGAGAGC (((..(((....)))))) | 38.3 | -15.5 |
| GCAACGCGAAAGCATCGC ((.(.((....)).).)) | 39.2 | -13.5 |
| GCCGAAGAAATTCGGC ((((((....)))))) | 67.4 | -33.9 |
| GAACTGCGAAAGCACTTC (((.(((....))).))) | 28.4 | -10.9 |
| GATCAAGGTGTTGATC ((((((....)))))) | 46.1 | -31.7 |
| GTTGATCGAAAGATAAAC (((.(((....))).))) | 40 | -25.1 |
| GCCTAGCCGAAAGGCGGC (((..(((....)))))) | 59.7 | -14.1 |
| GATCGACCATCGATC ((((((...)))))) | 49.6 | -32.2 |
| GCTATTGGAAACGATAGC (((((.(....).))))) | 44.8 | -32.4 |

| Sequence | Tm [1] [°C] | folding enthalpy [2] [kcal/mol] |
| --- | --- | --- |
| GCTGCGCGAAAGCTCCGC ((.(.((....)).).)) | 38.5 | -12.3 |
| GCTCGGCGAAAGCGGCGC ((.(.((....)).).)) | 54 | -15.8 |
| GATCTCCACGGAGATC ((((((....)))))) | 55.9 | -39.2 |
| GAGAGCGAAAGCTACCTC ((((((....)))..))) | 30.1 | -10.4 |
| GACACGGGAAACCACGTC (((..((....))..))) | 34.6 | -29 |
| GATCGTCGTCACGATC ((((((....)))))) | 53.5 | -40.6 |
| GACCACCGAAAGGTGTC (((.(((....)))))) | 47.5 | -12.7 |
| GACGTGACGAAAGTCGTC (((..(((....)))))) | 49.4 | -14.2 |
| GAGCACGGAAACATGCTC (((((.(....).))))) | 45.4 | -35 |
| GGGCAATCGAAAGATCCC (((..(((....)))))) | 34 | -21.5 |
| ACATAGAAATATGT (((((....))))) | 24.6 | -7.88 |
| GCCATGTCGAAAGACGGC (((..(((....)))))) | 51.5 | -20.1 |
| GGACTGCCGAAAGGCTCC (((..(((....)))))) | 34.7 | -10.2 |
| GGCTCTGCGAAAGCAGCC (((..(((....)))))) | 40.6 | -9.66 |
| GATGCACGAAAGTGGATC (((.(((....))).))) | 54.9 | -37.5 |
| GATCTCTCTGAGATC ((((((...)))))) | 55.4 | -37.5 |
| GTGTGAGGAAACTTACAC ((((.((....)).)))) | 43.9 | -37.6 |
| GATCGAGTCTCGATC ((((((...)))))) | 53.2 | -39.2 |
| GCGCTCGAAAGAGAACGC ((((((....)))..))) | 50.4 | -30.8 |
| GTTGAGGCGAAAGCCAAC (((..(((....)))))) | 40.7 | -14.6 |
| GGTCGCTCGAAAGAGACC (((..(((....)))))) | 49.1 | -20.6 |
| GCCTTGCGAAAGCAACGC ((.((((....)))).)) | 54.7 | -14.3 |
| GGTCGTGAAAACGACC ((((((....)))))) | 69.2 | -34.3 |

| Sequence | Tm [1] [°C] | folding enthalpy [2] [kcal/mol] |
| --- | --- | --- |
| GCCCAGGGAAACCCGGAC (.((.((....)).)).) | 28.6 | -4.63 |
| GCAAAGCGAAAGCCGTGC (((..((....))..))) | 39.9 | -11.4 |
| CGCAGGAAACTGCG (((((....))))) | 60.3 | -25.9 |
| GAGGCCGAAAGGCACCTC ((((((....)))..))) | 40 | -8.77 |
| GGTTCCGAAAGGATCACC ((((((....)))..))) | 33.1 | -14.7 |
| GCGTGCGAAAGCATCCGC ((((((....)))..))) | 47.6 | -17.3 |
| GGGAAAGGAAACTTTCCC (((((((....))))))) | 57.7 | -47 |
| GATCTCTGAGAGATC ((((((...)))))) | 52.1 | -32.5 |
| GTTGCCCCGAAAGGGAAC (((..(((....)))))) | 39.2 | -14.2 |
| GATCTCCAAGAGATC ((((((...)))))) | 49.8 | -30.2 |
| GGCCACGAAAGTGAAGCC ((((((....)))..))) | 53.5 | -31.9 |
| CGGATCGGAAACGAGCCG (((.(((....))).))) | 65.4 | -47.4 |
| GGTAGCGAAAGCTCTACC ((((((....)))..))) | 38.1 | -16.4 |
| GCGGCAGGAAACTGCTGC ((.((((....)))).)) | 62.9 | -43.2 |
| GATCAGACCACTGATC ((((((....)))))) | 49.4 | -37.1 |
| GATCGCGAAAGCGTAATC ((((((....)))..))) | 29.2 | -8.8 |
| GCGTATCACGC ((((...)))) | 56.9 | -34.2 |
| CGTTACGGAAACGTACG (((.(((....)))))) | 45.4 | -26.3 |
| GTCGTGGCGAAAGCCGAC (((..(((....)))))) | 54.6 | -17.2 |
| GCGACCGAAAGGTTCGC ((((((....))).))) | 65.6 | -33 |
| GGGTATGGAAACATACTC (.(((((....))))).) | 44.8 | -23 |
| GGAGCCGAAAGGCTGTCC ((((((....)))..))) | 41 | -8.93 |
| GTGGAACCGAAAGGTCAC (((..(((....)))))) | 42.3 | -21.9 |

| Sequence | Tm [1] [°C] | folding enthalpy [2] [kcal/mol] |
| --- | --- | --- |
| GTAAACGGAAACGCTTAC ((((.((....)).)))) | 37.1 | -29.5 |
| GGACGTCGAAAGACATCC (((.(((....))).))) | 47.3 | -26.5 |
| GATCTTGATCAAGATC ((((((....)))))) | 49.7 | -40.9 |
| GCCCACGAAAGTGCGGC ((((((....))).))) | 63.3 | -29.5 |
| GGGCCGCGAAAGCGACCC (((.(((....))).))) | 68.8 | -29.7 |
| GGAAACCGAAAGGTTCC (((.(((....)))))) | 51.9 | -18.8 |
| GATCAAGCGTTTGATC ((((((....)))))) | 43.9 | -30.8 |
| GATCTCCAATGAGATC ((((((....)))))) | 51.3 | -34.2 |
| GCGTCCACACGC ((((....)))) | 52.4 | -27.1 |
| GGCAAAGGAAACTTTGTC (.(((((....))))).) | 46.5 | -29.1 |
| GGTGAGGGAAACCTCGTC (..((((....))))..) | 33.2 | -13.3 |
| GTGACACCGAAAGGTCAC (((..(((....)))))) | 47.8 | -25 |
| GCGAACAGTCGC ((((....)))) | 42.1 | -16.4 |
| GCAGCGCGAAAGCGAAGC ((..(((....)))..)) | 57.5 | -18.7 |
| GCGCAGACGAAAGTCCGC (((..(((....)))))) | 52.4 | -25 |
| GTGAGAGGAAACTCCCAC (((.(((....))).))) | 36.6 | -24.7 |
| GATCAATGTTTTGATC ((((((....)))))) | 47 | -29.4 |
| CGCTCACGGAAACGTGCG (((..(((....)))))) | 39.6 | -15.6 |
| GCGAAAGGAAACTTTTGC ((.((((....)))).)) | 45.9 | -32.1 |
| GCATTGGCGAAAGCCTGC (((..(((....)))))) | 44.3 | -15.1 |
| GCATTCGCGAAAGCGTGC (((..(((....)))))) | 41.8 | -11.8 |
| CGTTAGAAATAACG (((((....))))) | 37 | -20.5 |
| GTACGTGGAAACATGTAC ((((.((....)).)))) | 47.5 | -34.1 |
